Source: paper PMC4109024 (Nature communications, 2014)
“Also recorded” adds a separate entry of the source.

Experiments:
[1] = system: CNGB3-MYC expressing HEK293T cells; assay: Biotin-z13 localization / endosome-escaping activity; assay type: cell-based; conditions: 37°C, 30 min, biotin-z13 in presence of HLAH-z13; Alexa 488-avidin
[2] = system: CNGB3-Myc transfected A431 cells; assay: Cell viability assay, CNGB3-positive A431 cells; assay type: cell-based; conditions: 37°C, 6 hours, ATP by CellTiter Glo; for Concentration above which cell viability was affected, CNGB3-positive A431: single peptide
Method in brief: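 CNGB3–MYC-transfected A431 cells, with untransfected CNGB3-negative A431 as control, grown in DME/F12 with 10% FCS. Cells were exposed to single peptides or the two-peptide combination at a range of concentrations for 6 h at 37 °C. Peptide stocks were 100 μg/μl in DMSO, and a DMSO-only control was run at 0.01% final. Viability was read as ATP content by CellTiter Glo luminescence.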

[3] = system: CNGB3-MYC expressing HEK293T cells; assay: TUNEL apoptosis assay, CNGB3-MYC HEK293T cells; assay type: cell-based
Method in brief: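 HEK293T cells transfected with CNGB3–MYC were cultured for 20 h at 37 °C with one of these treatments: no peptide; targeting peptide, 100 μg/ml; pro-apoptotic peptide, 100 μg/ml; its conjugate, 100 μg/ml; endosome-escaping conjugate, 25 μg/ml; or conjugates at 100 plus 25 μg/ml. Stocks were 100 μg/μl in DMSO. Apoptosis was detected by immunoperoxidase TUNEL.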

[4] = system: human endometrial adenocarcinoma Ishikawa cells; assay: Phage binding/internalization to Ishikawa cells; assay type: cell-based; conditions: cloned phage, 37°C, 30 min; plaque forming assay; repeated three times
Method in brief: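 Phage clones came from a T7 library of linear 9-mer peptides. Each selection round had two steps: 1 h in vivo subtraction in female mouse peritoneum, then 30 min internalization into Ishikawa monolayers at 37 °C. Clones from three such rounds were each added to Ishikawa monolayers, or A431 controls, for 30 min at 37 °C. Internalized phage was counted by plaque assay, and binding was expressed as plaques recovered relative to phage added.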

[5] = system: Ishikawa cell surface proteins; assay: z13 affinity isolation of biotinylated Ishikawa cell surface proteins; assay type: binding, human; conditions: biotinylated Ishikawa lysate; z13 peptide 1 mg/ml elution; avidin blot
Method in brief: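 Ishikawa monolayers were surface-biotinylated with sulpho-NHS-LC-biotin (0.5 mg/ml in PBS, 30 min) and solubilized at 4 °C in TBS with 50 mM octyl-thio-glucoside and protease inhibitors. Lysate was precleared on agarose for 2 h at 4 °C, then bound to peptide-conjugated agarose. Elution used peptide at 1 mg/ml, with an irrelevant peptide as control. Eluates were analysed by SDS–PAGE, peroxidase-avidin blot and chemiluminescence.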

[6] = system: CNGB3-expressing A431 cells; assay: Inhibition of KLAK-z13 plus HLA-z13 cytotoxicity by z13 / palmitoyl-z13; assay type: cell-based; conditions: KLAK-z13 100 μg/ml + HLA-z13 25 μg/ml, 37 °C, 6 hours; average of triplicate; repeated three times

Sequence | Effect on biotin-z13 localization (endosome-escaping activity) [1] | Cell viability, CNGB3-positive A431 [2] | Concentration above which cell viability was affected, CNGB3-positive A431 [2] [µg/mL] | Apoptosis of CNGB3-expressing HEK293T cells, HLAH-z13 25 μg/ml ([3]; 25 μg/ml, 37°C, 20 hours, TUNEL) | Apoptosis of CNGB3-MYC transfected HEK293T cells, dKLAK-z13 alone ([3]; culture medium of transfected cells, concentration not given) | Binding strength to Ishikawa cells among phage clones [4] | Protein bound to z13 beads and eluted by z13 peptide [5] | Blocking of cytotoxicity of KLAK-z13 plus HLA-z13 [6]
HLAHLAHHLAHLAHHLAHVRRADNRPG [HLAH-z13] | diffuse cytoplasmic signals | cell viability was not affected except at high concentrations | > 50 | did not undergo apoptosis |  |  |  | 
KLAKLAKKLAKLAKKLAKVRRADNRPG [dKLAK-z13] |  | cell viability was not affected except at high concentrations | > 200 |  | apoptosis was not induced; also recorded: did not induce apoptosis |  |  | 
VRRADNRPG [z13] |  | cell viability was not affected |  |  |  | the strongest binder | single 68 kDa protein | blocked
